In ChEMBL document CHEMBL1138602, “Discovery of sodium 6-[(5-chloro-2-{[(4-chloro-2-fluorophenyl)methyl]oxy}phenyl)methyl]-2-pyridinecarboxylate (GSK269984A) an EP(1) receptor antagonist for the treatment of inflammatory pain” (Bioorg Med Chem Lett, 2009):

Experiments:
[1] = molecular target: T1, Prostaglandin E2 receptor EP1 subtype (Homo sapiens, UniProt P34995); assay: Displacement of [3H]PGE2 from human EP1 receptor expressed in CHO cells; assay type: cell-based
T1 sequence (P34995 whole entry): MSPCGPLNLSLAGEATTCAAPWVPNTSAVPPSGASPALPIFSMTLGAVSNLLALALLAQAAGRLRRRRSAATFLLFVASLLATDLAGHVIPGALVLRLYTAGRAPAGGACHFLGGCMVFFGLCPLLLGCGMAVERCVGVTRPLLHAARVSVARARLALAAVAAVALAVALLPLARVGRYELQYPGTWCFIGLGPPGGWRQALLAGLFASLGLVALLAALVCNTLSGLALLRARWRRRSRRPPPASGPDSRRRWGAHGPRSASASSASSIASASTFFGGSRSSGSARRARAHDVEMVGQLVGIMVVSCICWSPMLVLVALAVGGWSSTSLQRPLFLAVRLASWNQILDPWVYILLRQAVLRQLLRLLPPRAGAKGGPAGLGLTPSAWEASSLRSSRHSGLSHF
How it was run: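 Radioligand binding with [3H]-PGE2 in CHO cells overexpressing human EP1 receptor. Values are the mean of at least three experiments with standard deviations.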

Cytochrome P450 2C9 = Cytochrome P450 2C9 (Homo sapiens, UniProt P11712); assay: Inhibition of human CYP2C9; assay type: ADME
Chain of Cytochrome P450 2C9 (P11712 whole entry): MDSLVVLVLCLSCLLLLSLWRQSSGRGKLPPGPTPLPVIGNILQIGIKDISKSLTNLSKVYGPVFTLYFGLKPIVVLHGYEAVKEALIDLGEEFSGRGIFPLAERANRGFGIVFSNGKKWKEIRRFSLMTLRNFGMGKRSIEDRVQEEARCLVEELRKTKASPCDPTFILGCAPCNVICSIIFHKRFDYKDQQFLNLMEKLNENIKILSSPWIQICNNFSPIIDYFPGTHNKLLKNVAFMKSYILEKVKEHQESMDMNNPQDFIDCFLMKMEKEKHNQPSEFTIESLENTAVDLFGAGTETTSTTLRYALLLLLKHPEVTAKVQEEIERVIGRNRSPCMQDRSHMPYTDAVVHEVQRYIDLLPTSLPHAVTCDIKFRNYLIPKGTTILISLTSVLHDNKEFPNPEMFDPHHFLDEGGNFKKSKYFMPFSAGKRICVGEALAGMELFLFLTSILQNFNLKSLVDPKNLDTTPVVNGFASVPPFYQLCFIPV
How it was run: (§1)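 Inhibition of metabolism of fluorometric substrates (Cypex protocol); IC50 values are the mean of three experiments ± standard deviation.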

[2] = Drug level in brain of complete Freund's adjuvant-induced rat inflammatory pain model at 1 mg/kg, po administered after 23 hrs of adjuvant challenge measured after 1 hr; assay type: ADME, organism-based; design: dose 1 mg/kg, route oral; conditions: read-out: Drug uptake
How it was run: (§2)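 CFA rat study: oral doses of 1, 3 or 10 mg/kg given 23 h after intraplantar adjuvant, samples 1 h post-dose. Blood values are the mean from seven animals. Brain values are the mean from three animals.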

[3] = (§3) Drug level in brain of complete Freund's adjuvant-induced rat inflammatory pain model at 10 mg/kg, po administered after 23 hrs of adjuvant challenge measured after 1 hr; assay type: ADME, organism-based; design: dose 10 mg/kg, route oral; conditions: brain, read-out: Drug uptake; how it was run: as §2
Cytochrome P450 3A4 [4] = molecular target: T2, Cytochrome P450 3A4 (Homo sapiens, UniProt P08684); assay: Inhibition of human CYP3A4 using PPR substrate; assay type: ADME
T2 sequence (P08684 whole entry): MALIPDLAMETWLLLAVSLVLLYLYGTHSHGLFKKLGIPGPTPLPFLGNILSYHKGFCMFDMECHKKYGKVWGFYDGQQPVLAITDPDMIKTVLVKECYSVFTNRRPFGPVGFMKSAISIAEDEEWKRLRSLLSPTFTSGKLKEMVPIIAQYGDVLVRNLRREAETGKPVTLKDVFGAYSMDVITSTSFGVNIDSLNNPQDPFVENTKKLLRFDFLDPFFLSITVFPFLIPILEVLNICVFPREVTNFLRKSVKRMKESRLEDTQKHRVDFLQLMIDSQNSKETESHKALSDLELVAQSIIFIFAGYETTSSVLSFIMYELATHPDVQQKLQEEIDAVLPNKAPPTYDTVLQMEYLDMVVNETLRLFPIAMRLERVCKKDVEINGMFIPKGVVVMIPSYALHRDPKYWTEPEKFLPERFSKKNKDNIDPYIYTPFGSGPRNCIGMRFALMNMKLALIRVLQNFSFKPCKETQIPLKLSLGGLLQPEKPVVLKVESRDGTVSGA

[5] = Drug level in brain of complete Freund's adjuvant-induced rat inflammatory pain model at 3 mg/kg, po administered after 23 hrs of adjuvant challenge measured after 1 hr; assay type: ADME, organism-based; design: dose 3 mg/kg, route oral; conditions: read-out: Drug uptake; how it was run: as §2
[6] = Drug level in blood of complete Freund's adjuvant-induced rat inflammatory pain model at 1 mg/kg, po administered after 23 hrs of adjuvant challenge measured after 1 hr; assay type: ADME, organism-based; design: dose 1 mg/kg, route oral; conditions: read-out: Drug uptake; how it was run: as §2
[7] = Ratio of drug level in brain to blood in complete Freund's adjuvant-induced rat inflammatory pain model at 3 mg/kg, po administered after 23 hrs of adjuvant challenge measured after 1 hr; assay type: ADME, organism-based; design: dose 3 mg/kg, route oral; conditions: brain and blood
How it was run: (§4)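 Rat CFA inflammatory pain model: oral dosing at 1, 3 or 10 mg/kg 23 h after intraplantar adjuvant; blood and brain sampled 1 h post-dose from the same animal; Br:Bl ratio is the mean from three animals.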

Cytochrome P450 2C19 = Cytochrome P450 2C19 (Homo sapiens, UniProt P33261); assay: Inhibition of human CYP2C19; assay type: ADME; how it was run: as §1
Chain of Cytochrome P450 2C19 (P33261 whole entry): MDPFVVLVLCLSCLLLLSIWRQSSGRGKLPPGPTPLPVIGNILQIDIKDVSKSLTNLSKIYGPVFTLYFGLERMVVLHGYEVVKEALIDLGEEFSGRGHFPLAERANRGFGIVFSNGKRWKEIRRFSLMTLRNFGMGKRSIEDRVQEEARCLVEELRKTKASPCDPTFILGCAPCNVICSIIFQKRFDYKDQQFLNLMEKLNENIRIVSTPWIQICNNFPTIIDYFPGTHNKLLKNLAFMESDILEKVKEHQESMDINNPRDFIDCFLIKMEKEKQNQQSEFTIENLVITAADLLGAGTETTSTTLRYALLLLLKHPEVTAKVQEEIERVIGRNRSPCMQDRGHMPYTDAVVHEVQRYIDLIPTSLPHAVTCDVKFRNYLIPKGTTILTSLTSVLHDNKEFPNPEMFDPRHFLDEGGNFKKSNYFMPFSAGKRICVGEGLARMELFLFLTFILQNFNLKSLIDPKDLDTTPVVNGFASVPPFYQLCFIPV

Cytochrome P450 2D6 = Cytochrome P450 2D6 (Homo sapiens, UniProt P10635); assay: Inhibition of human CYP2D6; assay type: ADME; how it was run: as §1
Chain of Cytochrome P450 2D6 (P10635 whole entry): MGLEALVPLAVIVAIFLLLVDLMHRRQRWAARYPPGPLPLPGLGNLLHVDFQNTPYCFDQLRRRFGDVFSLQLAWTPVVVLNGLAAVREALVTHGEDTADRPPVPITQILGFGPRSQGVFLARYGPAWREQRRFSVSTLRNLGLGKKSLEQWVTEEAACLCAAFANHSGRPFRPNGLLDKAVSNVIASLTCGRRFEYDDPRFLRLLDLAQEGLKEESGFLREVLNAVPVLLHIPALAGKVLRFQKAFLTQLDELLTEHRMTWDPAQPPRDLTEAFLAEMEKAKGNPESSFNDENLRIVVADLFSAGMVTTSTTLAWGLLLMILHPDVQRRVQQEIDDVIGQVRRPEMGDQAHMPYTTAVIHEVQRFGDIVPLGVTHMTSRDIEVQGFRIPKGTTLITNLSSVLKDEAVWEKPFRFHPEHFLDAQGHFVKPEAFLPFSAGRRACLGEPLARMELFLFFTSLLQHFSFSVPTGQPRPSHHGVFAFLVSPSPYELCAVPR

[8] = Drug level in blood of complete Freund's adjuvant-induced rat inflammatory pain model at 3 mg/kg, po administered after 23 hrs of adjuvant challenge measured after 1 hr; assay type: ADME, organism-based; design: dose 3 mg/kg, route oral; conditions: read-out: Drug uptake; how it was run: as §2
[9] = Drug level in blood of complete Freund's adjuvant-induced rat inflammatory pain model at 10 mg/kg, po administered after 23 hrs of adjuvant challenge measured after 1 hr; assay type: ADME, organism-based; design: dose 10 mg/kg, route oral; conditions: read-out: Drug uptake; how it was run: as §2
[10] = Ratio of drug level in brain to blood in complete Freund's adjuvant-induced rat inflammatory pain model at 1 mg/kg, po administered after 23 hrs of adjuvant challenge measured after 1 hr; assay type: ADME, organism-based; design: dose 1 mg/kg, route oral; conditions: brain and blood; how it was run: as §4
Rattus norvegicus [11] = assay: […] activity against complete Freund's adjuvant induced inflammatory pain in po dosed rat assessed as reversal of hypersensitivity post-adjuvant challenge after 1 hr; assay type: functional
How it was run: (§5)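 Rats given adjuvant by intraplantar injection; oral dosing at 1, 3 and 10 mg/kg 23 h later. Hypersensitivity assessed by weight-bearing 1 h post-dose. ED50 derived across doses.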

Cytochrome P450 3A4 [12] = molecular target: T2, Cytochrome P450 3A4; assay: Inhibition of human CYP3A4 using DEF substrate; assay type: ADME
[13] = Lipophilicity, log D at pH 7.4; assay type: physicochemical; conditions: buffer
[14] = Ratio of drug level in brain to blood in complete Freund's adjuvant-induced rat inflammatory pain model at 10 mg/kg, po administered after 23 hrs of adjuvant challenge measured after 1 hr; assay type: ADME, organism-based; design: dose 10 mg/kg, route oral; conditions: brain and blood; how it was run: as §4
[15] = molecular target: T1, Prostaglandin E2 receptor EP1 subtype; assay: Antagonist activity at human recombinant EP1 receptor expressed in CHO cells assessed as inhibition of PGE2-mediated intracellular calcium mobilization by FLIPR method; assay type: functional, cell-based
How it was run: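 CHO cells recombinantly overexpressing human EP1 receptor; antagonism measured as block of PGE2-mediated intracellular Ca2+ mobilization. Values are the mean of at least three experiments with standard deviations.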

Cytochrome P450 1A2 = molecular target: T3, Cytochrome P450 1A2 (Homo sapiens, UniProt P05177); assay: Inhibition of human CYP1A2; assay type: ADME; how it was run: as §1
T3 sequence (P05177 whole entry): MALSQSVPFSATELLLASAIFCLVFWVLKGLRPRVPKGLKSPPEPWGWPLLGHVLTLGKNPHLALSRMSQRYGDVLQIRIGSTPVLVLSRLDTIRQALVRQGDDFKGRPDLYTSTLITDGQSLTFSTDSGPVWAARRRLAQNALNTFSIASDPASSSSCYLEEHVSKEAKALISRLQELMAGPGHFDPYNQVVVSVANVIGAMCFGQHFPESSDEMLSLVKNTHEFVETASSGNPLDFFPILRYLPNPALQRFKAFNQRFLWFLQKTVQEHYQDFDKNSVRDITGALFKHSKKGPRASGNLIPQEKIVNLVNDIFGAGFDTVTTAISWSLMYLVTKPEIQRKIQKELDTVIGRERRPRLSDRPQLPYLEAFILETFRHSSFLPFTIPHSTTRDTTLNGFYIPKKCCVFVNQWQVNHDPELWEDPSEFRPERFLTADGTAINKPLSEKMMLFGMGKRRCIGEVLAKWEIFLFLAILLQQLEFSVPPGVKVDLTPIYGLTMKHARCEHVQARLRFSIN

Brain = assay: as §3; assay type: ADME, organism-based; design: dose 10 mg/kg, route oral; conditions: in vivo, 1 h; how it was run: as §2
Rattus norvegicus [16] = assay: […] activity against complete Freund's adjuvant-induced inflammatory pain in rat assessed as reversal of hypersensitivity at 10 mg/kg, po administered 23 hrs post-adjuvant challenge measured after 1 hr; assay type: functional; how it was run: as §5
[17] = Selectivity for human recombinant EP1 receptor over DP1
[18] = Metabolic stability in rat liver microsomes assessed as compound turnover after 30 mins; assay type: ADME, Microsome; conditions: read-out: Stability
[19] = Metabolic stability in human liver microsomes assessed as compound turnover after 30 mins; assay type: ADME, Microsome; conditions: read-out: Stability

Question: For O=C(O)c1cccc(Cc2cc(Cl)ccc2OCc2ccc(Cl)cc2)n1, which IC50 [1] is on record?
Answer: 39.8 nM

Question: For O=C(O)c1cccc(Cc2cc(Cl)ccc2OCC2CCCC2)n1, which IC50 [1] is on record?
Answer: 31.6 nM

Question: Which IC50 [1] does the source give for O=C(O)c1cccc(Cc2cc(Cl)ccc2OCc2c(F)cc(F)cc2F)n1 here?
Answer: 79.4 nM

Question: Which IC50 [1] does the source give for O=C(O)c1cccc(Cc2cc(Cl)ccc2OCc2ccccc2Cl)n1 here?
Answer: 39.8 nM

Question: Which IC50 (Cytochrome P450 2C9) does the source give for O=C([O-])c1cccc(Cc2cc(Cl)ccc2OCc2ccc(F)cc2Cl)n1.[Na+] here?
Answer: 15000 nM

Question: And the concentration at 1 h [2]?
Answer: 93 nM

Question: What about the concentration at 1 h [3] of the same molecule?
Answer: 1120 nM

Question: And the IC50 (Cytochrome P450 3A4 [4])?
Answer: > 100000 nM

Question: What about the concentration at 1 h [5] of the same molecule?
Answer: 256 nM

Question: And the concentration at 1 h [6]?
Answer: 346 nM

Question: What about the Kp at 1 h [7] of the same molecule?
Answer: 0.3

Question: What about the IC50 [1] of the same molecule?
Answer: 12.6 nM

Question: And the IC50 (Cytochrome P450 2C19)?
Answer: 28000 nM

Question: What about the IC50 (Cytochrome P450 2D6) of the same molecule?
Answer: > 100000 nM

Question: What about the concentration at 1 h [8] of the same molecule?
Answer: 836 nM

Question: And the concentration at 1 h [9]?
Answer: 3010 nM

Question: What about the Kp at 1 h [10] of the same molecule?
Answer: 0.31

Question: And the ED50 (Rattus norvegicus [11])?
Answer: 5.6 mg/kg

Question: What about the IC50 (Cytochrome P450 3A4 [12]) of the same molecule?
Answer: 35000 nM

Question: And the logD [13]?
Answer: 2

Question: And the Kp at 1 h [14]?
Answer: 0.31

Question: What about the Ki [15] of the same molecule?
Answer: 100 nM

Question: And the IC50 (Cytochrome P450 1A2)?
Answer: 61000 nM

Question: Which Ratio (Brain) does the source give for Cc1cc(C(=O)[O-])nn1Cc1cc(Br)ccc1OCc1ccc(Cl)cc1Cl.[Na+] here?
Answer: < 0.05

Question: And the IC50 [1]?
Answer: 0.129 nM

Question: What about the Activity (Rattus norvegicus [16]) of the same molecule?
Answer: 70%

Question: For O=C(O)c1cccc(Cc2cc(Cl)ccc2OCC2CC2)n1, which IC50 [1] is on record?
Answer: 200 nM

Question: Which fold change (FC) [17] does the source give for O=C(O)c1cccc(C2=C(c3cc(Cl)ccc3OCc3ccc(F)cc3F)CCC2)n1 here?
Answer: > 400

Question: For O=C(O)c1cccc(Cc2cc(Cl)ccc2OCc2ccc(F)cc2F)n1, which IC50 [1] is on record?
Answer: 25.1 nM

Question: With O=C(O)c1cccc(Cc2cc(Cl)ccc2OCC2CCCCC2)n1 as the molecule, how does the IC50 [1] read?
Answer: 100 nM

Question: Which IC50 [1] does the source give for O=C(O)c1cccc(Cc2cc(Cl)ccc2OCc2ccccc2F)n1 here?
Answer: 79.4 nM

Question: Which IC50 [1] does the source give for O=C(O)c1cccc(Cc2cc(Cl)ccc2OCc2ccc(F)cc2)n1 here?
Answer: 100 nM

Question: Which IC50 (Cytochrome P450 2C9) does the source give for O=C(O)c1cccc(Cc2cc(Cl)ccc2OCc2ccc(Cl)cc2Cl)n1 here?
Answer: 4800 nM

Question: What about the IC50 [1] of the same molecule?
Answer: 10 nM

Question: What about the metabolised at 0.5 h [18] of the same molecule?
Answer: < 15%

Question: What about the IC50 (Cytochrome P450 2C19) of the same molecule?
Answer: > 50000 nM

Question: What about the IC50 (Cytochrome P450 2D6) of the same molecule?
Answer: > 50000 nM

Question: What about the metabolised at 0.5 h [19] of the same molecule?
Answer: < 15%

Question: What about the logD [13] of the same molecule?
Answer: 2.6

Question: And the Ki [15]?
Answer: 25.1 nM

Question: And the IC50 (Cytochrome P450 1A2)?
Answer: 32000 nM
